Results on 8 compounds are retold here after ChEMBL document CHEMBL1147863, “Synthesis, antimicrobial activities and cytogenetic studies of newer diazepino quinoline derivatives via Vilsmeier-Haack reaction” (2007).

Assay [1] concerns Talaromyces funiculosus. The assay is described as follows: Antifungal activity against Penicillium funiculosum at 1% (w/v) concentration by disc diffusion method. The assay is classed as functional. The gist of the method: (§1)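 Potato dextrose agar plates were seeded with a spore suspension (10⁶ spores/mL). Compounds in acetone at a final 0.5%, 1% or 2% w/v were loaded onto 5 mm filter-paper discs. Plates were incubated at 28 ± 2 °C for four days. Zone diameter was measured after subtracting the acetone-only plate zone, with carbendazim as standard.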
A general note: A growth-free zone around the sample is the usual read-out of agar diffusion tests.

Assay [2] deals with Alternaria macrospora. Description: Antifungal activity against Alternaria macrospora at 1% (w/v) concentration by disc diffusion method. The assay is classed as functional. The method in brief:
as §1

In assay [3] the test system is Aspergillus flavus. Description: Antifungal activity against Aspergillus flavus at 0.5% (w/v) concentration by disc diffusion method. The assay is classed as functional. The gist of the method:
as §1

The test system of assay [4] is Fusarium oxysporum. The assay is described as follows: Antifungal activity against Fusarium oxysporum at 1% (w/v) concentration by disc diffusion method. It counts as functional. The method in brief: as §1
Assay [5] relates to Talaromyces funiculosus. Description: Antifungal activity against Penicillium funiculosum at 2% (w/v) concentration by disc diffusion method. It counts as functional. The gist of the method: as §1
The test system of assay [6] is Fusarium oxysporum. Description: Antifungal activity against Fusarium oxysporum at 0.5% (w/v) concentration by disc diffusion method. The assay is classed as functional. The method in brief:
as §1

The test system of assay [7] is Aspergillus flavus. Description: Antifungal activity against Aspergillus flavus at 1% (w/v) concentration by disc diffusion method. It counts as functional. The gist of the method: as §1
Assay [8] has as its system Talaromyces funiculosus. Description: Antifungal activity against Penicillium funiculosum at 0.5% (w/v) concentration by disc diffusion method. It counts as functional. The method in brief: as §1
The test system of assay [9] is Alternaria macrospora. The assay is described as follows: Antifungal activity against Alternaria macrospora at 0.5% (w/v) concentration by disc diffusion method. The assay is classed as functional. The method in brief: as §1
The test system of assay [10] is Aspergillus flavus. The assay is described as follows: Antifungal activity against Aspergillus flavus at 2% (w/v) concentration by disc diffusion method. The assay is classed as functional. The method in brief:
as §1

Assay [11] concerns Alternaria macrospora. Description: Antifungal activity against Alternaria macrospora at 2% (w/v) concentration by disc diffusion method. It counts as functional. The method in brief: as §1
For assay [12], the system named is Fusarium oxysporum. Description: Antifungal activity against Fusarium oxysporum at 2% (w/v) concentration by disc diffusion method. The assay is classed as functional. The gist of the method:
as §1

Assay [13] concerns Escherichia coli. Description: Antibacterial activity against Escherichia coli at 0.25% (w/v) concentration after 24 hrs by disc diffusion method. It counts as functional. The gist of the method:
(§2)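 Disc diffusion on nutrient agar (pH 7.5 ± 0.2) swabbed with bacterial culture; compounds dissolved in chloroform at 0.125%, 0.25% or 0.5% w/v, soaked onto 5 mm filter paper discs placed on seeded plates. Incubated 35 ± 2 °C, 24 h; inhibition zone diameter (mm) measured, minus zone from solvent-only plate.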

Assay [14] deals with Salmonella typhi. Description: Antibacterial activity against Salmonella typhi at 0.5% (w/v) concentration after 24 hrs by disc diffusion method. The assay is classed as functional, Salmonella enterica subsp. enterica serovar Typhi. The gist of the method:
(§3)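 Disc diffusion on nutrient agar (pH 7.5 ± 0.2) swabbed with bacteria. Compounds were dissolved in chloroform at a final 0.125%, 0.25% or 0.5% w/v and loaded onto 5 mm filter-paper discs. Plates were incubated at 35 ± 2 °C for 24 h. The inhibition-zone diameter (mm) was reported after subtracting the zone of the solvent-only plate.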

Assay [15] concerns Aeromonas hydrophila. Description: Antibacterial activity against Aeromonas hydrophila at 0.25% (w/v) concentration after 24 hrs by disc diffusion method. It counts as functional. The method in brief: as §2
In assay [16] the test system is Escherichia coli. Description: Antibacterial activity against Escherichia coli at 0.125% (w/v) concentration after 24 hrs by disc diffusion method. It counts as functional. The gist of the method:
as §2

Assay [17] concerns Aeromonas hydrophila. Description: Antibacterial activity against Aeromonas hydrophila at 0.125% (w/v) concentration after 24 hrs by disc diffusion method. The assay is classed as functional. The method in brief: as §2
The subject of assay [18] is Aeromonas hydrophila. The assay is described as follows: Antibacterial activity against Aeromonas hydrophila at 0.5% (w/v) concentration after 24 hrs by disc diffusion method. The assay is classed as functional. The method in brief:
as §2

For assay [19], the system named is Escherichia coli. Description: Antibacterial activity against Escherichia coli at 0.5% (w/v) concentration by after 24 hrs by disc diffusion method. The assay is classed as functional. The gist of the method: as §2
Assay [20] concerns Salmonella typhi. Description: Antibacterial activity against Salmonella typhi at 0.125% (w/v) concentration after 24 hrs by disc diffusion method. It counts as functional, Salmonella enterica subsp. enterica serovar Typhi. The gist of the method:
as §3

Assay [21] has as its system Salmonella typhi. Description: Antibacterial activity against Salmonella typhi at 0.25% (w/v) concentration after 24 hrs by disc diffusion method. It counts as functional, Salmonella enterica subsp. enterica serovar Typhi. The gist of the method:
as §3

Structures are written as SMILES. The source made the active and inactive calls. No cut-off for these calls is given here.

Turning to `COC(=O)Nc1nc2ccccc2[nH]1` [CARBENDAZIM], the “inhibition zone (IZ)” value with Talaromyces funiculosus [1] worked out at 16 mm; in the assay on Alternaria macrospora [2] it was 13 mm; with Aspergillus flavus [3] it was 6 mm; in the assay on Fusarium oxysporum [4], 11 mm; in the assay on Talaromyces funiculosus [5], 21 mm; with Fusarium oxysporum [6], 6 mm. The “inhibition zone (IZ)” value in the assay on Aspergillus flavus [7] was 14 mm; in the assay with Talaromyces funiculosus [8], 9 mm; with Alternaria macrospora [9], 7 mm; in the assay on Aspergillus flavus [10], 21 mm; in the assay on Alternaria macrospora [11], 18 mm; in the assay with Fusarium oxysporum [12] it was 18 mm.
Turning to `O=Cc1c(/C=C/O)nc2ccc(Cl)cc2c1Cl`, the “inhibition zone (IZ)” value in the assay with Talaromyces funiculosus [1] was 5 mm; in the assay with Escherichia coli [13], 5 mm; with Alternaria macrospora [2], 7 mm; in the assay with Salmonella typhi [14] it was 17 mm; with Aspergillus flavus [3], 3 mm; with Aeromonas hydrophila [15], 9 mm. Also, the “inhibition zone (IZ)” value amounted to 5 mm in the assay with Fusarium oxysporum [4]; 1 mm with Escherichia coli [16]; 5 mm in the assay with Aeromonas hydrophila [17]; 10 mm with Talaromyces funiculosus [5]; 2 mm with Fusarium oxysporum [6]; 6 mm in the assay on Aspergillus flavus [7]. The “inhibition zone (IZ)” value in the assay on Aeromonas hydrophila [18] was 14 mm; in the assay with Talaromyces funiculosus [8], 2 mm; in the assay on Alternaria macrospora [9], 3 mm; in the assay with Escherichia coli [19] it was 8 mm; with Aspergillus flavus [10], 10 mm; with Alternaria macrospora [11], 11 mm. Also, the “inhibition zone (IZ)” value was 11 mm in the assay on Fusarium oxysporum [12], 6 mm in the assay with Salmonella typhi [20] and 11 mm with Salmonella typhi [21].
For the compound `CN[C@@H]1[C@H](O[C@H]2[C@H](O[C@H]3[C@H](O)[C@@H](O)[C@H](N=C(N)N)[C@@H](O)[C@@H]3N=C(N)N)O[C@@H](C)[C@]2(O)C=O)O[C@@H](CO)[C@H](O)[C@H]1O` (stereo in doubt) [STREPTOMYCIN], the “inhibition zone (IZ)” value was found to be 9 mm in the assay on Escherichia coli [13]; 18 mm with Salmonella typhi [14]; 12 mm in the assay with Aeromonas hydrophila [15]; 6 mm in the assay on Escherichia coli [16]; 8 mm in the assay with Aeromonas hydrophila [17]; 19 mm in the assay with Aeromonas hydrophila [18]. Also, the “inhibition zone (IZ)” value in the assay with Escherichia coli [19] is given as 15 mm; in the assay on Salmonella typhi [20], 8 mm; with Salmonella typhi [21] it was 10 mm.
Consider `Cc1ccc(C)c2c(Cl)c(C=O)c(/C=C/O)nc12`, for which the “inhibition zone (IZ)” value in the assay with Talaromyces funiculosus [1] is reported as 7 mm; in the assay with Escherichia coli [13] it was 5 mm; in the assay on Alternaria macrospora [2], 8 mm; with Salmonella typhi [14] it was 13 mm; in the assay on Aspergillus flavus [3] it was 4 mm; in the assay on Aeromonas hydrophila [15], 6 mm. In addition, the “inhibition zone (IZ)” value in the assay with Fusarium oxysporum [4] came out at 7 mm; in the assay on Escherichia coli [16], 3 mm; in the assay on Aeromonas hydrophila [17], 4 mm; with Talaromyces funiculosus [5] it was 11 mm; in the assay on Fusarium oxysporum [6], 3 mm; in the assay with Aspergillus flavus [7] it was 7 mm. Further, the “inhibition zone (IZ)” value is 10 mm with Aeromonas hydrophila [18]; 3 mm in the assay with Talaromyces funiculosus [8]; 3 mm in the assay with Alternaria macrospora [9]; 9 mm in the assay with Escherichia coli [19]; 12 mm in the assay on Aspergillus flavus [10]; 13 mm in the assay on Alternaria macrospora [11]. Also, the figures for the “inhibition zone (IZ)” value in the assay on Fusarium oxysporum [12], in the assay on Salmonella typhi [20] and with Salmonella typhi [21] were 12 mm, 5 mm and 8 mm, respectively.
Take `Clc1c2c(nc3ccccc13)C=CNN=C2`: the “inhibition zone (IZ)” value with Talaromyces funiculosus [1] is given as 4 mm; in the assay with Escherichia coli [13], 2 mm; with Alternaria macrospora [2], 3 mm; with Salmonella typhi [14] it was 10 mm; with Aspergillus flavus [3] it was 3 mm; in the assay on Aeromonas hydrophila [15], 8 mm. Further, the “inhibition zone (IZ)” value in the assay on Fusarium oxysporum [4] came to 3 mm; in the assay with Aeromonas hydrophila [17] it was 5 mm; in the assay on Talaromyces funiculosus [5] it was 9 mm; in the assay on Aspergillus flavus [7], 5 mm; with Aeromonas hydrophila [18] it was 12 mm; in the assay with Talaromyces funiculosus [8], 1 mm. Moreover, the “inhibition zone (IZ)” value is 1 mm in the assay with Alternaria macrospora [9]; 4 mm in the assay with Escherichia coli [19]; 9 mm in the assay with Aspergillus flavus [10]; 7 mm with Alternaria macrospora [11]; 7 mm in the assay on Fusarium oxysporum [12]; 4 mm with Salmonella typhi [20]. The “inhibition zone (IZ)” value with Salmonella typhi [21] stood at 6 mm. The outcome in the assay with Escherichia coli [16] and with Fusarium oxysporum [6] was inactive.
For `Cc1cccc2c(Cl)c(C=O)c(/C=C/O)nc12`, the “inhibition zone (IZ)” value in the assay on Talaromyces funiculosus [1] amounted to 2 mm; in the assay with Alternaria macrospora [2] it was 5 mm; in the assay with Salmonella typhi [14], 11 mm; in the assay on Aspergillus flavus [3] it was 1 mm; with Aeromonas hydrophila [15], 8 mm; in the assay on Fusarium oxysporum [4], 3 mm. Further, the “inhibition zone (IZ)” value with Aeromonas hydrophila [17] stood at 4 mm; with Talaromyces funiculosus [5], 6 mm; in the assay with Aspergillus flavus [7], 2 mm; in the assay on Aeromonas hydrophila [18], 11 mm; with Alternaria macrospora [9], 2 mm; in the assay with Aspergillus flavus [10], 5 mm. The “inhibition zone (IZ)” value in the assay on Alternaria macrospora [11] was found to be 9 mm; in the assay on Fusarium oxysporum [12] it was 7 mm; in the assay on Salmonella typhi [20], 4 mm; in the assay on Salmonella typhi [21], 7 mm. The outcome with Escherichia coli [13], in the assay with Escherichia coli [16], in the assay with Fusarium oxysporum [6], with Talaromyces funiculosus [8] and in the assay on Escherichia coli [19] was inactive.
For `Cc1ccc2c(Cl)c(C=O)c(/C=C/O)nc2c1`, the “inhibition zone (IZ)” value with Talaromyces funiculosus [1] was 3 mm; with Alternaria macrospora [2], 4 mm; in the assay with Salmonella typhi [14], 13 mm; with Aspergillus flavus [3] it was 3 mm; in the assay with Aeromonas hydrophila [15], 7 mm; in the assay on Fusarium oxysporum [4], 4 mm. Further, the “inhibition zone (IZ)” value in the assay on Aeromonas hydrophila [17] amounted to 3 mm; with Talaromyces funiculosus [5] it was 8 mm; in the assay with Fusarium oxysporum [6], 1 mm; with Aspergillus flavus [7] it was 5 mm; in the assay with Aeromonas hydrophila [18] it was 10 mm; in the assay on Talaromyces funiculosus [8], 1 mm. Moreover, the “inhibition zone (IZ)” value was determined as 2 mm in the assay with Alternaria macrospora [9]; 2 mm in the assay on Escherichia coli [19]; 9 mm with Aspergillus flavus [10]; 7 mm with Alternaria macrospora [11]; 9 mm with Fusarium oxysporum [12]; 4 mm in the assay on Salmonella typhi [20]. In the assay with Salmonella typhi [21], the “inhibition zone (IZ)” value is 8 mm. Moreover, the result with Escherichia coli [13] and with Escherichia coli [16] was inactive.
With `Clc1ccc2nc3c(c(Cl)c2c1)C=NNC=C3`, the “inhibition zone (IZ)” value with Talaromyces funiculosus [1] was 9 mm; in the assay on Escherichia coli [13], 7 mm; in the assay on Alternaria macrospora [2], 9 mm; in the assay on Salmonella typhi [14], 19 mm; with Aspergillus flavus [3] it was 5 mm; in the assay on Aeromonas hydrophila [15], 11 mm. The “inhibition zone (IZ)” value with Fusarium oxysporum [4] came to 8 mm; in the assay on Escherichia coli [16], 3 mm; in the assay on Aeromonas hydrophila [17], 6 mm; with Talaromyces funiculosus [5], 14 mm; in the assay on Fusarium oxysporum [6], 4 mm; with Aspergillus flavus [7] it was 8 mm. Moreover, the “inhibition zone (IZ)” value with Aeromonas hydrophila [18] worked out at 16 mm; in the assay on Talaromyces funiculosus [8], 6 mm; with Alternaria macrospora [9], 5 mm; with Escherichia coli [19] it was 11 mm; in the assay on Aspergillus flavus [10] it was 13 mm; in the assay on Alternaria macrospora [11], 15 mm. For the same compound, the “inhibition zone (IZ)” value is given as 13 mm with Fusarium oxysporum [12], 6 mm in the assay on Salmonella typhi [20] and 12 mm in the assay with Salmonella typhi [21].
